# Assay outcomes: PubChem BioAssay, Johns Hopkins Ion Channel Center
# An excerpt weighted towards active compounds, which were near 3.7% of everything screened.
# Kir21 inh = Kir2.1 (mouse) channel inhibition; P35561; HEK293-Kir2.1, FluxOR thallium flux fluorescence; hits give low values; B-score at 10 µM; hit rate 0.85% among 310,000;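 active means fluorescence ratio B-score at or below minus 3 SD of library scores, with starting-brightness B-score within 2 SD, cut at about -4.2 in these data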;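 further: channel flux triggered by added potassium and thallium sulfate stimulus; B-score of peak minus minimum fluorescence over baseline after thallium stimulus; more negative B-score means stronger Kir2.1 block with less thallium influx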
# hERG protect = hERG (human) protection from proarrhythmic block; CHO-hERG, FluxOR thallium flux, dofetilide IC70 present; hit rate 0.51% among 310,000; AID 1511; activation (rescue from dofetilide block), less the hit threshold, % at 10 µM;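 active means activation above the mean of controls blocked by dofetilide plus 5 SD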;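 further: thallium influx through hERG after potassium depolarization seen as dye fluorescence rise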
# Target sequence (Q12809 whole entry, looked up): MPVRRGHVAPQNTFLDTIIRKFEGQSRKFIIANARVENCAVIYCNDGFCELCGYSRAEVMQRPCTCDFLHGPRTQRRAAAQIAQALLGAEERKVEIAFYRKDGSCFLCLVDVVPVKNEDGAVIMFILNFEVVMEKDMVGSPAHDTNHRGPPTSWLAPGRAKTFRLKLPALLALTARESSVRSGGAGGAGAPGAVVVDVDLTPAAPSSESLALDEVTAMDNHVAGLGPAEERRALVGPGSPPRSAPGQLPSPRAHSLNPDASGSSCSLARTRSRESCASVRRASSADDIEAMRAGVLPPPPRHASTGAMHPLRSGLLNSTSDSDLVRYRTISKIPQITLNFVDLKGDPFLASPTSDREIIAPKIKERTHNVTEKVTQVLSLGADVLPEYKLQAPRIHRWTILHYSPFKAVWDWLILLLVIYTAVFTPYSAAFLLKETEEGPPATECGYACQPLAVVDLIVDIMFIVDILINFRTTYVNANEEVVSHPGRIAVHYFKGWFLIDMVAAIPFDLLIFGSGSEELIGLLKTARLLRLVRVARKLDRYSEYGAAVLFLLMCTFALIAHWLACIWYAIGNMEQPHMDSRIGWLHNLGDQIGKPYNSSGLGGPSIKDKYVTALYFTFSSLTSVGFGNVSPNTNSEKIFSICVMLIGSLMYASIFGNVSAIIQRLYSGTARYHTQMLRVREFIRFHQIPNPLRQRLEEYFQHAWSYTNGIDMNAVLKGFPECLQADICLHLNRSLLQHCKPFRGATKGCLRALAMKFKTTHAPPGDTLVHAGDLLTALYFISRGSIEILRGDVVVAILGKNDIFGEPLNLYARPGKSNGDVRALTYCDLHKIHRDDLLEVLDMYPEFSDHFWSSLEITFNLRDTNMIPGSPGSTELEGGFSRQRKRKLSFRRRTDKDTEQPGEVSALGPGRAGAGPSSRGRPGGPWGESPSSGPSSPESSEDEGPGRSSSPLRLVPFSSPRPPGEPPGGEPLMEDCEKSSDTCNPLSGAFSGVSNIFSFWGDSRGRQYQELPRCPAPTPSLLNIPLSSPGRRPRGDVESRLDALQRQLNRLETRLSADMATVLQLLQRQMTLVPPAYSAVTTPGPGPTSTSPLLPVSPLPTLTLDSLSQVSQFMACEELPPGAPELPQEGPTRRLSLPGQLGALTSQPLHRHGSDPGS
# KCNQ1 block = inhibitors of human KCNQ1 potassium channel | AID 2642 | B-score at 10 µM | P51787 | hit rate 1.3% among 310,000 | CHO-K1 KCNQ1, FluxOR thallium flux fluorescence; hits give high values;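 active means compounds whose thallium flux B-score, printed positive for inhibition, exceeds three library SD while starting fluorescence stays within three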;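 further: channel opened by potassium depolarization with thallium stimulus after 20 min compound exposure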
# KCNQ1 pot = human KCNQ1 channel potentiation or activation; P51787; CHO-K1 KCNQ1, thallium flux FluxOR fluorescence; hits give high values; B-score at 10 µM; hit rate 0.35% among 310,000; AID 2648;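 active means fluorescence ratio B-score, a plate-corrected score, at least three library SD, with initial intensity B-score within 5 SD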
#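 Doses: Single concentration per compound, DMSO matched to controls | Test system: KCNQ1-transfected CHO-K1 cells | Timing: 90 min dye loading and 20 min compound exposure, both at room temperature | Measured by: Kinetic FluxOR thallium fluorescence, 10-s 1-Hz baseline, 110-s post-stimulus read | Medium: Assay buffer with matched DMSO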
# KCNK3 block = human KCNK3 channel inhibition, primary screen | CHO-KCNK3 thallium flux, FluxOR fluorescence; hits give low values | B-score at 10 µM | hit rate 0.84% among 340,000;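 active means B-score under library mean minus 4 SD, starting fluorescence ratio at most library mean plus 5 SD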;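 further: more negative B-score means stronger inhibition of thallium flux through KCNK3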
# KCNK9 inh = inhibitors of human KCNK9 two-pore domain potassium channel; Q9NPC2; HEK293 KCNK9, FluxOR thallium flux fluorescence; hits give low values; B-score at 10 µM; hit rate 1.2% among 310,000;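 active means ratio B-score over 3 SD below the library mean, with starting fluorescence within 5 SD of its mean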;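 further: negative B-score means less thallium flux so channel inhibition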
# KCNQ1 block val = confirmation of human KCNQ1 potassium channel inhibitors. shares compounds with KCNQ1 block. inhibition, % at 10 µM. KCNQ1 cell line, FluxOR thallium flux fluorescence. AID 588353. hit rate 93% among 1,600;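 active means primary screen active, with duplicate mean exceeding buffer control mean plus 3 SD of buffer wells, cut at about 28% in these data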;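 further: 0% = buffer control ratio and 100% = XE991 inhibitor control ratio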
# CHO KCNQ1 ctr = KCNQ1 inhibitor counter-screen hit in parental CHO cells. shares compounds with KCNQ1 block. parental CHO-K1, FluxOR thallium flux fluorescence ratio; hits give low values; zero means no signal rise above baseline. fluorescence ratio (Tl flux) at 10 µM. hit rate 21% among 1,600. AID 588366;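 active means mean of duplicate thallium-flux fluorescence ratios in parental host cells more than 5 SD below the buffer control mean, cut at about 0.38 in these data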;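 further: ratio is peak minus minimum fluorescence divided by baseline fluorescence; actives read low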
# KCNQ1 ephys val = human KCNQ1 inhibition validated by electrophysiology. shares compounds with KCNQ1 block. KCNQ1-CHO cells, automated patch clamp current. calls only at 10 µM. hit rate 20% among 490. AID 624120;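 active means KCNQ1 current drop exceeding 3 SD of negative control wells, seen in both duplicate runs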;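 further: steady state current during a 2 s step from -80 to +40 mV; negative values mean current inhibition and positive values mean potentiation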
# KCNQ2 spec = selectivity of KCNQ1 inhibitors: inhibition of rat KCNQ2 channel. shares compounds with KCNQ1 block. KCNQ2 cells, FluxOR thallium flux fluorescence. inhibition, % at 10 µM. hit rate 71% among 1,600. AID 651746;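 active means mean percent inhibition of the KCNQ2 thallium signal more than 5 SD above the buffer-only control wells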;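 further: KCNQ2 expressed in CHO cells; 0% = buffer control wells and 100% = XE-991 inhibitor control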
# KCNQ1 KCNE1 spec = selectivity of KCNQ1 inhibitors: inhibition of human KCNQ1/KCNE1 channel | AID 652147 | inhibition, % at 10 µM | hit rate 77% among 1,600 | KCNQ1/KCNE1 cells, FluxOR thallium flux fluorescence | shares compounds with KCNQ1 block;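 active means mean percent inhibition of duplicate wells above the buffer-only control mean plus 3 SD of those controls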;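 further: 0% = buffer only wells and 100% = XE-991 inhibitor control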
# KCNK9 inh conf = human KCNK9 inhibitor confirmation; AID 492992; HEK293 KCNK9 cells, FluxOR thallium flux fluorescence; inhibition, % at 10 µM; shares compounds with KCNK9 inh; hit rate 43% among 4,900;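 active means thallium signal inhibited by more than 5 SD of the compound-free buffer control wells, on both duplicate plates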;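 further: 0% = assay buffer control wells without compound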
# Kir21 sel = tests whether KCNK9 modulators also affect mouse Kir2.1; AID 492993; Kir2.1 cells, FluxOR thallium flux fluorescence; inhibition, % at 10 µM; hit rate 4% among 4,900; shares compounds with KCNK9 inh;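 active means thallium signal drop more than 5 SD beyond the mean of the no-compound control wells, seen in both duplicate plates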;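 further: signal is fluorescence rise after thallium addition divided by baseline fluorescence; plate controls were assay buffer only for no effect and full block by chlorpromazine control for full effect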
# KCNK9 uninduced = non-induced cell nonspecific activity of KCNK9 modulators. hit rate 40% among 4,900. shares compounds with KCNK9 inh. non-induced KCNK9-HEK293, FluxOR thallium flux. inhibition, % at 10 µM;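 active means thallium signal drop beyond 5 SD of the untreated control mean, on both duplicate plates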;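 further: plate controls were buffer only IC0 wells for no effect and SID17386958 at its maximal inhibitory level for full effect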
# * = called active by the depositor; i = inactive; · = no result shown; + = active, no number.
SMILES,Kir21 inh,hERG protect,KCNQ1 block,KCNQ1 pot,KCNK3 block,KCNK9 inh,KCNQ1 block val,CHO KCNQ1 ctr,KCNQ2 spec,KCNQ1 KCNE1 spec,KCNK9 inh conf,Kir21 sel,KCNK9 uninduced,others
CC(Cc1cccs1)NC(=S)Nc1ccc(Cl)cc1 (configuration not stated),-4.2*,-21,8*,i,i,-10*,50*,0.49,67%*,66%*,38%*,i,i,
O=C(Nc1ccc(Cl)cc1)Nc1ccccc1NS(=O)(=O)c1cccs1,-1.8,-6,7*,i,i,-10*,81*,0.56,66%*,i,32%*,i,i,
CCOc1ccccc1N1CCN(Cc2ccc(Br)s2)CC1,-0.23,-8,i,i,i,i,·,·,·,·,i,i,i,
CC(C)c1ccc(NC(=O)c2sccc2-n2cccc2)cc1,0.79,-4,6*,i,i,-11*,128*,0.4,114%*,178%*,46%*,i,44%*,KCNQ1 ephys val=+
Cc1nc2ccccc2n1CC(=O)OCC(=O)NC1CC1,-1.6,-5,i,i,i,i,·,·,·,·,·,·,·,
Cc1cc(C(=O)NCC(C)(C)N2CCOCC2)c(C)o1,0.03,-16,i,i,i,i,·,·,·,·,·,·,·,
CCN1C(=O)C(=O)N(CC(=O)N2CCN(c3ccccc3)CC2)C1=O,-0.84,-10,i,i,i,i,·,·,·,·,·,·,·,
Cc1ccc(S(=O)(=O)N2CCN(Cc3ccccc3C(F)(F)F)CC2)cc1,-0.82,-12,10*,i,i,i,85*,0.41,94%*,94%*,i,i,i,
Cc1cccc(C)c1OC1(c2ccccc2)OC(=O)c2ccccc21 (configuration not stated),0.69,-16,9*,i,i,-19*,106*,0.42,98%*,138%*,55%*,32%*,44%*,KCNQ1 ephys val=i
COc1ccc(NC(=O)c2ccc(Br)c(S(=O)(=O)N3CCOCC3)c2)cc1,0.98,-8,i,i,i,i,·,·,·,·,·,·,·,
Cc1ccc(C(=O)N2CCN(S(=O)(=O)c3ccc(C(C)C)cc3)CC2)s1,-1.7,-18,i,i,i,i,·,·,·,·,·,·,·,
Cc1ccc(/C=C2\SC(=S)N(c3c(C)n(C)n(-c4ccccc4)c3=O)C2=O)cc1,1.1,-7,i,i,i,i,·,·,·,·,i,i,i,
CC(C)C(=O)Nc1ccc2nn(-c3ccc(F)cc3)nc2c1,0.43,-13,i,i,i,i,·,·,·,·,i,i,i,
CCOC(=O)c1ccccc1NC(=O)C1CCN(c2ncnc3sc(C)c(C)c23)CC1,-0.02,-11,10*,i,-8.9*,i,89*,0.41,132%*,130%*,i,i,32%*,KCNQ1 ephys val=i
CCN1CCN(CCCOc2ccccc2-c2ccccc2)CC1,0.34,-12,i,i,i,i,·,·,·,·,·,·,·,
COC(=O)[C@@H](NC(=O)c1ccc2c(c1)S(=O)(=O)c1ccccc1C2=O)C(C)C,0.24,-3,i,i,i,i,·,·,·,·,·,·,·,
CN(C(=O)CSc1nc(-c2ccc(C(C)(C)C)cc2)c(C#N)c(=O)[nH]1)C1CCCCC1,1,-15,7*,i,i,i,54*,0.42,79%*,i,i,i,29%*,
COc1ccc(-c2onc(C)c2-c2cnn(-c3ccccc3)c2)c(O)c1C,0.22,-10,6*,i,i,i,44*,0.4,115%*,39%*,i,i,i,
Cc1ccc(Cl)cc1NC(=O)CC(O)(C(F)(F)F)C(F)(F)F,1.1,-18,8*,i,i,-19*,90*,0.47,i,83%*,i,29%*,28%*,
O=C(Nc1ccccn1)c1ccc(Cl)c([N+](=O)[O-])c1,0.09,-9,i,i,i,i,·,·,·,·,·,·,·,
O=C(Nc1ccc(Oc2cccc3ccccc23)cc1)c1ccco1,1.4,-12,11*,i,i,-14*,160*,0.29*,i,+,54%*,i,31%*,
O=c1c2c3c(sc2n(CCN2CCCCC2)c(=O)n1Cc1ccco1)CCCCC3,4.4e-16,-14,i,i,i,i,·,·,·,·,i,i,i,
COc1ccc(-c2ocnc2C(=O)N2CCN(C(c3ccccc3)c3ccccc3)CC2)cc1,-0.1,-12,8*,i,i,-14*,80*,0.42,88%*,94%*,68%*,i,36%*,
COc1cc(C(=O)NC(=S)Nc2ccccc2N2CCCC2)cc(OC)c1OC,-0.27,-11,i,i,i,i,·,·,·,·,i,i,i,
CC[n+]1c(/C=C/c2ccc(OC)c(OC)c2)ccc2ccccc21,0,-7,i,i,i,i,·,·,·,·,·,·,·,
CCOc1ccc(S(=O)(=O)N/N=C(\C)c2ccc(OC)cc2OC)cc1,0.39,-7,i,i,i,i,·,·,·,·,·,·,·,
NC[C@@H]1O[C@H](O[C@H]2[C@@H](O)[C@H](O[C@@H]3[C@@H](O)[C@H](N)C[C@H](N)[C@H]3O[C@H]3O[C@H](CO)[C@@H](O)[C@H](O)[C@H]3N)O[C@@H]2CO)[C@H](N)[C@@H](O)[C@@H]1O,0.32,-7,i,i,·,i,·,·,·,·,·,·,·,
